{"source": "ChEMBL document CHEMBL2346664", "about": "“Synthesis, characterization and in vitro anticancer evaluation of novel 1,2,4-triazolin-3-one derivatives” (2013)", "type_in_all_cases": "functional", "key": {"OVCAR-3": {"system": "OVCAR-3", "assay": "Growth inhibition of human OVCAR3 cells assessed as cell growth at 10 '-7 M after 48 hrs by sulforhodamine B assay", "conditions": "OVCAR-3, 48 h, read-out: Activity"}, "Malme-3M [1]": {"system": "Malme-3M", "assay": "Growth inhibition of human MALME-3M cells assessed as cell growth at 10 '-8 M after 48 hrs by sulforhodamine B assay", "conditions": "read-out: Activity"}, "ACHN [2]": {"system": "ACHN", "assay": "Growth inhibition of human ACHN cells assessed as cell growth at 10 '-7 M after 48 hrs by sulforhodamine B assay", "conditions": "read-out: Activity", "in_short": "(§1)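 Percent growth at each of the five concentrations of the 48 h continuous-exposure NCI SRB screen. Drug stocks were in DMSO at 400× the top final concentration and diluted in medium with gentamicin. Growth was calculated as [(Ti-Tz)/(C-Tz)]×100 when Ti ≥ Tz, or [(Ti-Tz)/Tz]×100 when Ti < Tz. Tz plates were fixed at drug addition; untreated wells served as control. Absorbance was read at 515 nm.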"}, "SN12C": {"system": "SN12C", "assay": "Growth inhibition of human SN12C cells assessed as cell growth at 10 '-4 M after 48 hrs by sulforhodamine B assay", "conditions": "read-out: Activity"}, "Malme-3M [3]": {"system": "Malme-3M", "assay": "Growth inhibition of human MALME-3M cells after 48 hrs by sulforhodamine B assay", "in_short": "(§2)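 NCI 60-cell-line five-dose screen. Cells were plated at 5,000–40,000/well by doubling time and grown 24 h at 37 °C, 5% CO2. Time-zero plates were TCA-fixed. Drug from DMSO stock was tested at 0.01, 0.1, 1, 10 and 100 µM final for 48 h continuous exposure. Read-out was SRB at 515 nm. GI50 is the concentration giving 50% reduction in net protein increase versus untreated control.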"}, "SK-MEL-28": {"system": "SK-MEL-28", "assay": "Growth inhibition of human SK-MEL-28 cells assessed as cell growth at 10 '-4 M after 48 hrs by sulforhodamine B assay", "conditions": "SK-MEL-28, 48 h, read-out: Activity"}, "SF-539": {"system": "SF-539", "assay": "Growth inhibition of human SF539 cells assessed as cell growth at 10 '-7 M after 48 hrs by sulforhodamine B assay", "conditions": "SF-539, 48 h, read-out: Activity"}, "MDA-MB-231": {"system": "MDA-MB-231", "assay": "Growth inhibition of human MDA-MB-231 cells assessed as cell growth at 10 '-8 M after 48 hrs by sulforhodamine B assay", "conditions": "MDA-MB-231, 48 h, read-out: Activity"}, "UACC-62": {"system": "UACC-62", "assay": "Growth inhibition of human UACC62 cells assessed as cell growth at 10 '-5 M after 48 hrs by sulforhodamine B assay", "conditions": "UACC-62, 48 h, read-out: Activity"}, "[4]": {"assay": "Growth inhibition of human Hs 578T cells assessed as cell growth at 10 '-7 M after 48 hrs by sulforhodamine B assay", "conditions": "read-out: Activity"}, "COLO 205": {"system": "COLO 205", "assay": "Growth inhibition of human COLO205 cells after 48 hrs by sulforhodamine B assay", "conditions": "COLO 205, 48 h", "in_short": "as §2"}, "HCT-116 [5]": {"system": "HCT-116", "assay": "Growth inhibition of human HCT116 cells after 48 hrs by sulforhodamine B assay", "conditions": "HCT-116, 48 h", "in_short": "as §2"}, "K562 [6]": {"system": "K562", "assay": "Growth inhibition of human K562 cells assessed as growth inhibition at 10 uM after 48 hrs by sulforhodamine B assay", "conditions": "K562, 48 h, read-out: GI"}, "RPMI-8226": {"system": "RPMI-8226", "assay": "Growth inhibition of human RPMI8226 cells assessed as growth inhibition at 10 uM after 48 hrs by sulforhodamine B assay", "conditions": "RPMI-8226, 48 h, read-out: GI"}, "UACC-257": {"system": "UACC-257", "assay": "Growth inhibition of human UACC257 cells assessed as cell growth at 10 '-6 M after 48 hrs by sulforhodamine B assay", "conditions": "UACC-257, 48 h, read-out: Activity"}, "ACHN [7]": {"system": "ACHN", "assay": "Growth inhibition of human ACHN cells assessed as cell growth at 10 '-6 M after 48 hrs by sulforhodamine B assay", "conditions": "read-out: Activity", "in_short": "as §1"}, "786-0": {"system": "786-0", "assay": "Growth inhibition of human 786-0 cells assessed as cell growth at 10 '-5 M after 48 hrs by sulforhodamine B assay", "conditions": "786-0, 48 h, read-out: Activity", "in_short": "as §1"}, "MDA-MB-435": {"system": "MDA-MB-435", "assay": "Growth inhibition of human MDA-MB-435 cells assessed as cell growth at 10 '-4 M after 48 hrs by sulforhodamine B assay", "conditions": "MDA-MB-435, 48 h, read-out: Activity"}, "HCT-116 [8]": {"system": "HCT-116", "assay": "Growth inhibition of human HCT116 cells assessed as cell growth at 10 '-8 M after 48 hrs by sulforhodamine B assay", "conditions": "HCT-116, 48 h, read-out: Activity"}, "HOP-62 [9]": {"system": "HOP-62", "assay": "Growth inhibition of human HOP62 cells after 48 hrs by sulforhodamine B assay", "conditions": "HOP-62, 48 h", "in_short": "as §2"}, "TK-10": {"system": "TK-10", "assay": "Growth inhibition of human TK10 cells assessed as cell growth at 10 '-8 M after 48 hrs by sulforhodamine B assay", "conditions": "TK-10, 48 h, read-out: Activity"}, "SF-295": {"system": "SF-295", "assay": "Growth inhibition of human SF295 cells assessed as cell growth at 10 '-7 M after 48 hrs by sulforhodamine B assay", "conditions": "SF-295, 48 h, read-out: Activity"}, "OVCAR-5": {"system": "OVCAR-5", "assay": "Growth inhibition of human OVCAR5 cells assessed as cell growth at 10 '-7 M after 48 hrs by sulforhodamine B assay", "conditions": "OVCAR-5, 48 h, read-out: Activity"}, "K562 [10]": {"system": "K562", "assay": "Growth inhibition of human K562 cells assessed as cell growth at 10 '-6 M after 48 hrs by sulforhodamine B assay", "conditions": "K562, 48 h, read-out: Activity"}, "SNB-19": {"system": "SNB-19", "assay": "Growth inhibition of human SNB19 cells assessed as growth inhibition at 10 uM after 48 hrs by sulforhodamine B assay", "conditions": "SNB-19, 48 h, read-out: GI"}, "NCI-H23": {"system": "NCI-H23", "assay": "Growth inhibition of human NCI-H23 cells assessed as growth inhibition at 10 uM after 48 hrs by sulforhodamine B assay", "conditions": "NCI-H23, 48 h, read-out: GI"}, "SW-620 [11]": {"system": "SW-620", "assay": "Growth inhibition of human SW620 cells assessed as cell growth at 10 '-8 M after 48 hrs by sulforhodamine B assay", "conditions": "SW-620, 48 h, read-out: Activity"}, "SK-OV-3": {"system": "SK-OV-3", "assay": "Growth inhibition of human SKOV3 cells after 48 hrs by sulforhodamine B assay", "conditions": "SK-OV-3, 48 h"}, "HOP-62 [12]": {"system": "HOP-62", "assay": "Growth inhibition of human HOP62 cells assessed as cell growth at 10 '-5 M after 48 hrs by sulforhodamine B assay", "conditions": "HOP-62, 48 h, read-out: Activity"}, "SW-620 [13]": {"system": "SW-620", "assay": "Growth inhibition of human SW620 cells after 48 hrs by sulforhodamine B assay", "conditions": "SW-620, 48 h"}, "SK-MEL-5": {"system": "SK-MEL-5", "assay": "Growth inhibition of human SK-MEL-5 cells after 48 hrs by sulforhodamine B assay", "conditions": "SK-MEL-5, 48 h"}, "[14]": {"conditions": "read-out: LD50 (the source's name)"}}, "data": [{"smiles": "Cc1cc(=O)oc2cc(OCCn3c(C)nn(-c4ccc(Cl)cc4)c3=O)ccc12", "values": [{"measurement": "growth at 0.1 µM", "setting": "OVCAR-3", "result": 110, "unit": "%"}, {"measurement": "growth at 0.01 µM", "setting": "Malme-3M [1]", "result": 105, "unit": "%"}, {"measurement": "growth at 0.1 µM", "setting": "ACHN [2]", "result": 106, "unit": "%"}, {"measurement": "growth at 100 µM", "setting": "SN12C", "result": 37, "unit": "%"}, {"measurement": "GI50", "setting": "Malme-3M [3]", "result": 3.85, "unit": "µM"}, {"measurement": "TGI", "setting": "Malme-3M [3]", "result": "> 1", "unit": "µM"}, {"measurement": "CC50", "setting": "Malme-3M [3]; [14]", "result": "> 1", "unit": "µM"}, {"measurement": "growth at 100 µM", "setting": "SK-MEL-28", "result": 33, "unit": "%"}, {"measurement": "growth at 0.1 µM", "setting": "SF-539", "result": 103, "unit": "%"}, {"measurement": "growth at 0.01 µM", "setting": "MDA-MB-231", "result": 96, "unit": "%"}, {"measurement": "growth at 10 µM", "setting": "UACC-62", "result": 24, "unit": "%"}, {"measurement": "growth at 0.1 µM", "setting": "[4]", "result": 83, "unit": "%"}, {"measurement": "GI50", "setting": "COLO 205", "result": 2.39, "unit": "µM"}, {"measurement": "TGI", "setting": "COLO 205", "result": 7.34, "unit": "µM"}, {"measurement": "CC50", "setting": "COLO 205; [14]", "result": "> 1", "unit": "µM"}, {"measurement": "GI50", "setting": "HCT-116 [5]", "result": 3.57, "unit": "µM"}, {"measurement": "TGI", "setting": "HCT-116 [5]", "result": "> 1", "unit": "µM"}, {"measurement": "CC50", "setting": "HCT-116 [5]; [14]", "result": "> 1", "unit": "µM"}, {"measurement": "inhibition of growth at 10 µM", "setting": "K562 [6]", "result": 83.7, "unit": "%"}, {"measurement": "inhibition of growth at 10 µM", "setting": "RPMI-8226", "result": 69, "unit": "%"}, {"measurement": "growth at 1 µM", "setting": "UACC-257", "result": 96, "unit": "%"}, {"measurement": "growth at 1 µM", "setting": "ACHN [7]", "result": 95, "unit": "%"}, {"measurement": "growth at 10 µM", "setting": "786-0", "result": 35, "unit": "%"}, {"measurement": "growth at 100 µM", "setting": "MDA-MB-435", "result": -26, "unit": "%"}, {"measurement": "growth at 0.01 µM", "setting": "HCT-116 [8]", "result": 101, "unit": "%"}, {"measurement": "GI50", "setting": "HOP-62 [9]", "result": 3.05, "unit": "µM"}, {"measurement": "TGI", "setting": "HOP-62 [9]", "result": 3.29, "unit": "µM"}, {"measurement": "CC50", "setting": "HOP-62 [9]; [14]", "result": "> 1", "unit": "µM"}, {"measurement": "growth at 0.01 µM", "setting": "TK-10", "result": 94, "unit": "%"}, {"measurement": "growth at 0.1 µM", "setting": "SF-295", "result": 85, "unit": "%"}, {"measurement": "growth at 0.1 µM", "setting": "OVCAR-5", "result": 102, "unit": "%"}, {"measurement": "growth at 1 µM", "setting": "K562 [10]", "result": 53, "unit": "%"}, {"measurement": "inhibition of growth at 10 µM", "setting": "SNB-19", "result": 45.5, "unit": "%"}, {"measurement": "inhibition of growth at 10 µM", "setting": "NCI-H23", "result": 54.2, "unit": "%"}, {"measurement": "growth at 0.01 µM", "setting": "SW-620 [11]", "result": 99, "unit": "%"}, {"measurement": "GI50", "setting": "SK-OV-3", "result": 3.36, "unit": "µM"}, {"measurement": "TGI", "setting": "SK-OV-3", "result": 4.88, "unit": "µM"}, {"measurement": "CC50", "setting": "SK-OV-3; [14]", "result": "> 1", "unit": "µM"}, {"measurement": "growth at 10 µM", "setting": "HOP-62 [12]", "result": 8, "unit": "%"}, {"measurement": "GI50", "setting": "SW-620 [13]", "result": 2.2, "unit": "µM"}, {"measurement": "TGI", "setting": "SW-620 [13]", "result": "> 1", "unit": "µM"}, {"measurement": "CC50", "setting": "SW-620 [13]; [14]", "result": "> 1", "unit": "µM"}, {"measurement": "GI50", "setting": "SK-MEL-5", "result": 8.48, "unit": "µM"}, {"measurement": "TGI", "setting": "SK-MEL-5", "result": "> 1", "unit": "µM"}, {"measurement": "CC50", "setting": "SK-MEL-5; [14]", "result": "> 1", "unit": "µM"}]}]}
